Screens from PubChem.
Rows were chosen to be rich in hits. Some 2.4% of all compounds tested hit in one or more screens of this group.
MC4R antagonist: MC4R antagonists of cAMP signaling, primary screen, cell-based, TR-FRET, antagonist arm of biased-ligand search. Melanocortin receptor 4 (Homo sapiens), P32245. MC4R-expressing cells, MTII-stimulated cAMP, LANCE TR-FRET. inhibition, % at 6.5 µM. actives 0.48% (n = 360,000). AID 540295, 2011;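 active = inhibition above its plate's cutoff, the mean of tested wells on that plate plus 3 SD, cut at about 29% in these data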;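 note: 0% = Melanotan II alone and 100% = Melanotan II plus saturating MCL0020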
Target sequence (P32245 whole entry, looked up): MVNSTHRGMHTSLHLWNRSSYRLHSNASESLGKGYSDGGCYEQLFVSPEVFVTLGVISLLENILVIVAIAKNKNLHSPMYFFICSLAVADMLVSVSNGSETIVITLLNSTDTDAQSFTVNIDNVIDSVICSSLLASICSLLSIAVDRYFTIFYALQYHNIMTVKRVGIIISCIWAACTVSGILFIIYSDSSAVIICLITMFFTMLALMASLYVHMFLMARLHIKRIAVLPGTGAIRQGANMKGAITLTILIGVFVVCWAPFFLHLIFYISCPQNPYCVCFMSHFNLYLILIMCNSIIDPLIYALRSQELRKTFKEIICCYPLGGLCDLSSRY
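Assay system: U2OS-MC4R stable cell line; Also added: Melanotan II; Technique: Eu-cAMP/anti-cAMP TR-FRET, emission 671 nm; Times: 30-min compound, 1-h challenge, 1-h detection, room temperature.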
aDG glyco up: activators of alpha-DG glycosylation, primary screen, uHTS, Pro5-aDG cells, AlphaScreen; alpha-DG glycosylation AlphaScreen (IIH6); 0% Pro5, 100% B10-LARGE cell signal; activation, % at 10 µM; actives 0.22% (n = 360,000);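 active = activation of at least 8% versus controls, or a plate z-score of at least 8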;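 note: Pro5 are CHO cells carrying HIG-tagged alpha-DG that lacks glycosylation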
Tb MetRS inh: T. brucei MetRS inhibitors, primary screen, biochemical, luminescence. methionyl-tRNA synthetase (Trypanosoma brucei brucei). purified T. brucei MetRS, ATP depletion, Kinase-Glo luminescence. inhibition, % at 11.9 µM. actives 0.4% (n = 360,000). AID 624268, 2012;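 active = inhibition above a per-plate cutoff of the control wells' mean inhibition plus 3 SD, cut at about 5.5% in these data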;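 note: 0% = DMSO wells median and 100% = median of wells with control inhibitor compound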
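Test system: purified T. brucei MetRS enzyme. Also added: ATP, methionine and E. coli bulk tRNA substrates. Compound: 11.9 µM single point. Schedule: 15 min enzyme-compound preincubation, 2 h reaction, 10 min detection, 25 °C. Signal: luciferase luminescence of residual ATP, Kinase-Glo. Evaluation: percent inhibition versus plate control medians. Controls: DMSO wells, low control.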
NTR1 agonist: agonists of human NTR1, primary screen, imaging, U2OS cells, beta-arrestin-GFP, high content; NTR1-U2OS beta-arrestin-GFP spot imaging, agonist mode; Neurotensin receptor type 1 (Homo sapiens), P30989; actives 0.17% (n = 330,000); activation, % at 20 µM;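 active = activation at or above 40% of the spot to cytoplasm intensity ratio, with at least 20 cells analyzed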;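 note: 0% = DMSO without peptide and 100% = 100 nM NTR1 peptide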
TAG inh: inhibitors of triacylglycerol accumulation, primary screen, cell-based, uHTS, fluorescence, H9c2; H9c2 cells, Nile Red lipid (TAG) fluorescence; cells loaded with 200 µM oleic acid; AID 651582, 2012; actives 0.66% (n = 230,000); inhibition, % at 12.5 µM;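 active = pattern-corrected inhibition of lipid staining of at least 50% with the nuclear-stain viability signal not falling by more than 50%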;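 note: 0% = DMSO wells and 100% = triacsin C control wells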
MC4R ag barr: MC4R agonists recruiting beta-arrestin, primary screen, cell-based, luminescence, agonist arm of biased-ligand search | actives 0.98% (n = 360,000) | AID 540308, 2011 | Melanocortin receptor 4 (Homo sapiens), P32245 | U2OS MC4R beta-arrestin complementation; percent of melanotan II response, DMSO zero | activation, % at 8.9 µM;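 active = activation above a per-plate cutoff, the mean activation of sample wells on that plate plus 3 SD, cut at about 8% in these data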
NTR1 ag confirm: NTR1 agonists, single-dose retest, confirmation, imaging, U2OS cells, beta-arrestin-GFP, single concentration. shares compounds with NTR1 agonist. NTR1-U2OS beta-arrestin-GFP translocation imaging. activation, % at 20 µM. actives 38% (n = 480);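 active = mean activation at 20 µM of at least 40%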;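 note: 0% = DMSO without peptide and 100% = 100 nM NTR1 peptide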
An asterisk follows results filed as active; · = no result given.

SMILES	MC4R antagonist	aDG glyco up	Tb MetRS inh	NTR1 agonist	TAG inh	MC4R ag barr	NTR1 ag confirm
CC(C)(C)NC(=O)C1c2ccccc2OCC(=O)N1CCc1ccccc1 (centres undefined)	·	0	0	·	·	·	·
CCc1ccc(S(=O)(=O)/N=C2\C=C(Nc3ccc(O)cc3)C(=O)c3ccccc32)cc1	-25	-1	0	45*	·	1	21
CCc1nc2ccc(C(=O)N3CCN(c4ccccc4)CC3)cn2c1N(C)CCC(C)C	10	0	0	·	-22	4	·
COc1cccc2cc(C(=O)OC(C)C(=O)c3ccc(C)cc3)c(=O)oc12 (centres undefined)	5	0	0	0	-11	-3	·
CCN1C(=O)/C(=C/N(C(C)=O)c2ccccc2)N(c2ccccc2)C1=S	13	0	-2	42*	19	-2	61*
Cc1cccc(NC(=O)c2nc[nH]c2C(=O)N[C@@H](C)c2ccccc2)c1	7	0	0	50*	-79	0	38
COc1cc(CNC(=O)Nc2nc(C(N)c3ccccc3)cs2)cc(OC)c1OC (centres undefined)	-6	0	0	·	23	0	·
CCCCOCCCNC(=O)C[C@@H]1C[C@@]2(C(=O)OC)CCCCC=C2N(Cc2ccco2)C1=O	·	0	0	·	·	·	·
CC(C)Cn1c(O)c(/C=C2\C=NN=C2c2ccccc2)sc1=S	9	0	0	59*	·	2	61*
NS(=O)(=O)c1ccc(N2N=C(c3ccc(Br)cc3)CC2c2ccc(F)cc2)cc1 (centres undefined)	10	6	-1	42*	5	3	42*
COc1cc(/C=N/Nc2nc(-c3ccc(S(=O)(=O)N(C)C)cc3)cs2)ccc1O	11	0	0	70*	13	4	79*
Cn1ccnc1Sc1cc(NCCCO)c([N+](=O)[O-])c2nonc12	-28	0	0	45*	-7	-4	72*
Cc1cccc(C)c1NC(=O)C(c1ccccc1)N1CCN(c2ccc(F)cc2)CC1 (centres undefined)	·	0	0	·	·	·	·
O=C(Nc1ncccc1O)c1c(O)c2ccccc2[nH]c1=O	-3	0	0	-2	8	-2	·
COc1ccc(-c2nc3c(C)cc(Br)cn3c2Cc2ccc(C)cc2)cc1OC	·	0	0	·	·	·	·
O=C(O)C1=CC[C@@H](c2ccc(Cl)cc2)N(S(=O)(=O)c2ccc(Cl)cc2)[C@H]1c1cccc(Cl)c1	10	1	-1	56*	-18	2	9
Cc1ccnc(Nc2nc(-c3ccc(F)cc3)cs2)c1	-3	0	-1	49*	3	1	3
COc1ccc(NC(=O)C(c2ccncc2)n2c(=O)c(-c3ccccc3)nc3ccccc32)cc1 (centres undefined)	·	0	-1	·	·	·	·
COC(=O)C(=Cc1ccc(OCc2ccc([N+](=O)[O-])cc2)c(OC)c1)C(=O)OC	13	0	-1	45*	-4	-2	75*
CCCc1nc2ccccc2n1C(CCSC)C(=O)NC(C)(C)C (centres undefined)	·	0	0	·	·	·	·
CC1(C)CC(=O)C(=Cc2cn(-c3ccccc3)nc2-c2ccccc2)C(=O)C1	8	0	-1	71*	1	-1	65*
